Compound activity as filed in PubChem BioAssay.
TRPC4 potent: positive allosteric modulators of TRPC4, primary screen, cell-based, mouse TRPC4beta, HEK293 mu-opioid, Fluo-4 calcium; hit rate 0.42% among 310,000; Short transient receptor potential channel 4 (Mus musculus), Q9QUQ5; DAMGO EC20, Fluo-4 Ca2+ flux; active compounds read high; B-score at 10 µM;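 active = B-score of calcium response area above 5 SD of library B-scores, with initial fluorescence ratio within 5 SD of library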;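 also: B-score of integrated fluorescence ratio over time as area under calcium response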
TRPC6 inhibitor: mouse TRPC6 channel inhibitors, primary screen, cell-based, HEK293, membrane potential dye. Short transient receptor potential channel 6 (Mus musculus), Q61143. ACh-evoked depolarization; active compounds read low. B-score at 10 µM. hit rate 1.1% among 310,000. AID 2553, 2010;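 active = B-score under library mean minus 3 SD, initial fluorescence not abnormally high, positive integrated signal ratio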;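 also: B-score derived from integrated fluorescence ratio over the kinetic read; more negative B-score means stronger inhibition of depolarization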
Target sequence (Q61143 whole entry, looked up): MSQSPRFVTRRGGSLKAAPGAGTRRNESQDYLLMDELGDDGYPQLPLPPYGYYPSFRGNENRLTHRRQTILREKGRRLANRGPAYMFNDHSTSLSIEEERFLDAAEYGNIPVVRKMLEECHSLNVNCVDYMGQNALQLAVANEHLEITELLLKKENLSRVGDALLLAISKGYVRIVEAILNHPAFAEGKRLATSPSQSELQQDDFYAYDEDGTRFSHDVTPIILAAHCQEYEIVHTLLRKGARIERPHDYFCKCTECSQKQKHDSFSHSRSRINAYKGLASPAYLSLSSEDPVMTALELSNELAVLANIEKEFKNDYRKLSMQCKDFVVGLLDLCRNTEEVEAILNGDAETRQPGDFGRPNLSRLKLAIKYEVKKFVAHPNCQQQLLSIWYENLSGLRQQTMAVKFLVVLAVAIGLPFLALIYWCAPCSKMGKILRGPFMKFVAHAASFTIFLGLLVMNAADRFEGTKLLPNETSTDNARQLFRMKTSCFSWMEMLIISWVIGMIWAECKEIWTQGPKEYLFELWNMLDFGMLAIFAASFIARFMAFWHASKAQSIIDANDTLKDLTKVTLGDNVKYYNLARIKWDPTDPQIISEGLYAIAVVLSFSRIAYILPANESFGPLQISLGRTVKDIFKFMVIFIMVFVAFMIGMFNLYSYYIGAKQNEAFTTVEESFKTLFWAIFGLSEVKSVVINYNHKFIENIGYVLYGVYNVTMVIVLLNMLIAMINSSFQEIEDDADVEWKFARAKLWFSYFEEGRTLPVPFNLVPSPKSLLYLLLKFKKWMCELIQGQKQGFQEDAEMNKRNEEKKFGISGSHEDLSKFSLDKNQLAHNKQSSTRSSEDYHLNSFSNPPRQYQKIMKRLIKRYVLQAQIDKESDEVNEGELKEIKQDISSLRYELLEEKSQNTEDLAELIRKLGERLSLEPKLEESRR
TRPC4 agonist: activators of mouse TRPC4 channel, primary screen, Fluo4 calcium, HEK293 TRPC4beta/mu-opioid cells; AID 2237, 2010; Short transient receptor potential channel 4 (Mus musculus), Q9QUQ5; Fluo4 calcium fluorescence; active compounds read high; hit rate 0.49% among 310,000; B-score at 10 µM;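 active = B-score above 5 SD of library B-scores, and initial fluorescence ratio not above library mean plus 5 SD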;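 also: positive B-score marks a calcium rise read as TRPC4 activation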
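System – HEK293 cells stably co-expressing mouse TRPC4beta and mu-opioid receptor · Signal – Fluo4 calcium-sensitive dye fluorescence, kinetic, 1 Hz baseline · Benchmarks – buffer (low) and maximal DAMGO (high) · Read-out – B score of integrated fluorescence ratio per well · Incubation – dye loading 45 min room temperature, 110 s kinetic read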
TRPC4 inh: inhibitors of mouse TRPC4 channel, primary screen, Fluo4 calcium, HEK293 TRPC4beta/mu-opioid cells; Short transient receptor potential channel 4 (Mus musculus), Q9QUQ5; DAMGO-evoked Fluo4 calcium flux; active compounds read low; B-score at 10 µM; hit rate 0.39% among 300,000;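 active = B-score over 3 SD under the library average, no early fluorescence shift, positive overall ratio signal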
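Material: HEK293 cells with stable TRPC4beta plus mu-opioid receptor expression / Probe or stimulus: DAMGO in two steps, submaximal then maximal / Compound: single concentration per test compound / Technique: kinetic Fluo4 fluorescence imaging of calcium influx / Read-out: per-well B score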
TRPC6 activator: mouse TRPC6 channel activators, primary screen, cell-based, HEK293, membrane potential dye. HEK293-TRPC6 membrane potential dye fluorescence; active compounds read high. B-score at 10 µM. hit rate 0.13% among 310,000;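 active = B-score of the integrated fluorescence ratio above library mean plus 3 SD, and starting fluorescence ratio within library mean plus 5 SD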;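 also: higher score means more depolarization so channel activation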
* marks the source's active call; other numbers are inactive results; i = inactive. This is a sample that favours compounds with a hit; in the whole collection about 2.3% have one here.

SMILES | TRPC4 potent | TRPC6 inhibitor | TRPC4 agonist | TRPC4 inh | TRPC6 activator
CN(C)CCN(C(=O)c1ccc(S(=O)(=O)N2CCCC2)cc1)c1nc2ccc(Br)cc2s1 | i | i | i | i | i
CCOC(=O)C1(Cc2ccc(Cl)cc2)CCN(Cc2cn(CC)nc2C)CC1 | i | i | 68* | -6* | i
CCOC(=O)N1CCC(N(CCOC)C(=O)Nc2ccc(CC)cc2)CC1 | i | i | i | i | i
Cc1cccc(/C=N/NC(=O)c2cccc([N+](=O)[O-])c2)n1 | i | i | i | i | i
CCOc1ccc(NS(=O)(=O)c2ccc(C(=O)NCCCN3CCCC3=O)cc2)cc1 | i | i | i | i | i
Cc1ccc(-n2cccn2)c(CN2CCC(CO)(CCc3ccccc3)CC2)c1 | i | i | 56* | i | i
COc1ccc(-n2nc(C(=O)NCC(=O)NCCCN3CC(C)CC(C)C3)c3ccccc3c2=O)cc1Cl (stereo not given) | i | i | 128* | i | i
CCCCC(=O)Nc1cccc2c1C(=O)N(c1ccccc1)C2=O | 24* | i | i | i | i
Cc1ccccc1NC(=O)Cc1nc(COC(=O)CSc2ccccc2)cs1 | i | i | i | i | i
Cc1ccc2c(C)c(C(=O)N(Cc3cccs3)C3CCS(=O)(=O)C3)oc2c1 (stereo not given) | i | i | 61* | i | i
Oc1ccc(-c2[nH]ncc2-c2cnn(-c3ccccc3)c2)c(O)c1 | i | i | i | -5* | i
Cc1cc(C)nc(/N=C(\N)Nc2ccc(OCCC(C)C)cc2)n1 | i | i | 51* | i | i
O=C(NCCCN1CCCC1)c1ccc2c(c1)N(Cc1cccc(Cl)c1)C(=O)c1ccccc1S2=O (stereo not given) | i | i | i | i | i
Cc1sc2ncnc(NC3CCN(Cc4ccccc4)CC3)c2c1C | i | i | 193* | i | i
OCC1(CCCc2ccccc2)CCN(Cc2cnc(N3CCOCC3)s2)CC1 | i | i | 46* | i | i
O=c1c2cc(Cl)ccc2nc(-c2ccc(Cl)c(Cl)c2)n1O | i | i | 237* | i | i
COc1cc(C(C)=O)ccc1OCC(O)CN1CCN(c2c(C)cccc2C)CC1 (stereo not given) | i | i | 48* | i | i
Cc1cccc(OCCCc2c(C)n[nH]c2C)c1 | i | i | i | -6* | i
COc1ccc(-c2nnc(SCc3c(C)noc3C)o2)cc1 | i | i | i | i | i
COC(=O)C1=C(C)N(Cc2ccccc2)C(=O)N[C@H]1c1cccc(C(F)(F)F)c1 | 10* | i | i | i | i
CN(C)C(CNC(=O)c1ccc(S(=O)(=O)N(C)C)cc1)Cc1ccccc1 (stereo not given) | i | i | 74* | i | i
Cc1ccc(Cl)cc1N1CCN(Cc2nc3ccsc3c(=O)[nH]2)CC1 | 28* | i | i | i | i
Cc1ccccc1S(=O)(=O)Cc1ccc(C(=O)NCCCN2CCCC(C)C2)o1 (stereo not given) | i | i | i | i | i
Cc1ccc(-c2n[nH]c(=S)n2-c2ccccc2)cc1 | i | i | i | i | i
Cn1c(/C=N/c2nc3ccccc3[nH]2)nc2ccccc21 | i | i | i | i | i
SMILES | TRPC4 potent | TRPC6 inhibitor | TRPC4 agonist | TRPC4 inh | TRPC6 activator
C=CCc1cccc(OC)c1OCCOCCNCCO | i | i | i | i | i
COc1ccccc1C(=O)COC(=O)c1nc(Cl)ccc1Cl | i | i | i | i | i
C=C(C)C(=O)Nc1cccnc1Oc1ccc(F)cc1F | i | i | i | i | i
COc1ccc(Cc2c(O)nc(SCC(=O)NC(C)(C)C)[nH]c2=O)cc1 | i | i | i | i | i
COc1cc(/C=C2/S/C(=N/S(=O)(=O)c3ccccc3)NC2=O)c([N+](=O)[O-])cc1OC | i | i | i | i | i
Cc1cc(C)c(S(=O)(=O)c2ccccc2Cl)c(=O)[nH]1 | i | i | i | i | i
Cc1cccc(OCCn2ccnc2)c1 | i | i | i | i | i
CCOC(=O)Cn1ccc(NC(=O)COc2ccc(F)cc2F)n1 | i | i | i | i | i
COc1ccc(NC(=O)CN(C)CC(=O)Nc2ccc(Cl)cc2F)cc1 | i | i | i | i | i
Cc1cccc(C)c1N1CCc2cn[nH]c21 | i | i | i | -6* | i
Cc1cc(Nc2ccccc2)nc(NCc2ccccc2)n1 | i | i | i | -6* | i
OCCC1CN(Cc2ccc3nsnc3c2)CCN1CCc1ccccc1 (stereo not given) | i | i | 43* | i | i
Cc1ccc(OCC(=O)N(C)CCc2ccccn2)cc1 | i | i | 89* | i | i
COc1ccccc1N(C(=O)c1snc(C(N)=O)c1N)C(C(=O)NCc1ccccc1)c1ccc(C)o1 (stereo not given) | i | i | i | -6* | i
C/C(=N/NC(=O)c1ccc(C)s1)c1cccc(NC(=O)c2ccoc2C)c1 | i | i | i | i | i
COc1cccc(CN2CCNC(=O)C2CC(=O)NCCc2ccccn2)c1 (stereo not given) | i | i | 54* | i | i
CCCC1=[N+](CC(=O)c2ccc(C)cc2)CCn2cccc21 | i | i | i | -6* | i
CCc1cc(=O)oc2cc(C)cc(OCC(=O)NC3CC3)c12 | i | i | i | i | i
CN1C2CCC1CC(N(CCc1ccccc1)C(=O)c1ccc(Cl)cc1)C2 (stereo not given) | i | i | i | i | i
O=C(N1CCCCC1)C1(S(=O)(=O)c2ccccc2)CC=CC1 | i | i | i | i | i
COc1ccc(CSC(=N)N)cc1[N+](=O)[O-] | i | i | 53* | i | i
CC(C)Cc1ccc(S(=O)(=O)NCC2CCCO2)cc1 (stereo not given) | i | i | i | i | i
Cc1cccc2sc(N(CCN(C)C)C(=O)c3cc(Cl)sc3Cl)nc12 | 12* | i | i | i | i
COc1ccc(Cn2c(=N)c(C(=O)NC3CCCCC3)cc3c(=O)n4ccccc4nc32)cc1 | i | i | i | i | i
Cn1c(=O)n(CCCO)c(=O)c2c1nc1n2CCCN1Cc1ccccc1 | i | i | i | -6* | i
Cc1cc(=O)n2c3ccccc3n(CC(O)CN3CCN(CCO)CC3)c2c1C#N (stereo not given) | i | i | i | i | i
